Active and inactive are the calls of the source. The calls are words filed in the database; no cut-off is given here.

The values below come from ChEMBL document CHEMBL1275361, “Synthesis and evaluation of 5-substituted 9-hydroxypyrrolo[3,4-c]carbazole-1,3(2H,6H)-diones as check point 1 kinase inhibitors” (Bioorg Med Chem, 2010).

The subject of assay [1] is CCRF-CEM. The assay is described as follows: Cytotoxicity against human CCRF-CEM cells up to 10 uM after 48 hrs. The assay is classed as functional, cell-based. The procedure, abridged:
(§1)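 Cells grown in RPMI 1640 with 10% FBS at 37 °C, 5% CO2. Exponentially growing cells seeded, treated after 24 h with compound for 48 h. Viability read by CCK-8 (2 h development, absorbance 450 nm), expressed as percent of untreated control. Three separate experiments, each in triplicate.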

Assay [2] has as its system ML-1a. The assay is described as follows: Cytotoxicity against human ML-1a cells up to 10 uM after 48 hrs. The assay is classed as functional, cell-based. The procedure, abridged:
as §1

In assay [3] the target is T1, Serine/threonine-protein kinase Chk1 (Homo sapiens, UniProt O14757).
T1 sequence (O14757 whole entry): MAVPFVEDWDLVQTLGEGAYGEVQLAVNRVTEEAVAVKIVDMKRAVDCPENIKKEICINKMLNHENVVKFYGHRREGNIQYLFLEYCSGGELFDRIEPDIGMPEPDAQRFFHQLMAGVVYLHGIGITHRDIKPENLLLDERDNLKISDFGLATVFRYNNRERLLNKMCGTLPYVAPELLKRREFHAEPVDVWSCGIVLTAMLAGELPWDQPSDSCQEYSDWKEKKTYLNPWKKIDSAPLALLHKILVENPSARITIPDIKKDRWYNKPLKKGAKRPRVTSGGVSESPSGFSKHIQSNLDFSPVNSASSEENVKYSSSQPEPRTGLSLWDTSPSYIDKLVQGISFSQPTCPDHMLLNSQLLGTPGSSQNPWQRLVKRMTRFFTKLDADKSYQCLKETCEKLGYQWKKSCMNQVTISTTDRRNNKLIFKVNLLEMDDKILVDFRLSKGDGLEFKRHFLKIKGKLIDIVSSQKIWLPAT
Description: Inhibition of human recombinant Chk1. The gist of the method: (§2)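 Chk1 activity measured by K-LISA checkpoint kit ELISA, following phosphorylation of a Cdc25 substrate peptide. Absorbance read at 450/540 nm. Inhibition calculated from activity with versus without compound. IC50 is the concentration inhibiting peptide phosphorylation. Values are the mean of three separate determinations.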

In assay [4] the target is T2, Serine/threonine-protein kinase Chk1 (Homo sapiens) (UniProt O14757).
T2 sequence (whole entry): T1 sequence (O14757 whole entry)
Description: Inhibition of human recombinant Chk1 at 10 uM. The procedure, abridged:
as §2

In assay [5] the target is Serine/threonine-protein kinase pim-2 (Homo sapiens) (UniProt Q9P1W9). The assay is described as follows: Inhibition of PIM2 at 0.1 uM. The procedure, abridged: (§3)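 Kinase panel run per ProfilerPro kit protocol. Compounds preincubated with enzyme 15 min at room temperature. Reaction started with peptide substrate (fixed 1.5 µM) and ATP at apparent Km, run 90 min, then stopped with termination buffer. Tested in duplicate. Read by microfluidic mobility-shift (Caliper), with product/(product+substrate) ratio as signal.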

Assay [6] deals with T3, Aurora kinase A (Homo sapiens) (UniProt O14965).
T3 sequence (whole entry): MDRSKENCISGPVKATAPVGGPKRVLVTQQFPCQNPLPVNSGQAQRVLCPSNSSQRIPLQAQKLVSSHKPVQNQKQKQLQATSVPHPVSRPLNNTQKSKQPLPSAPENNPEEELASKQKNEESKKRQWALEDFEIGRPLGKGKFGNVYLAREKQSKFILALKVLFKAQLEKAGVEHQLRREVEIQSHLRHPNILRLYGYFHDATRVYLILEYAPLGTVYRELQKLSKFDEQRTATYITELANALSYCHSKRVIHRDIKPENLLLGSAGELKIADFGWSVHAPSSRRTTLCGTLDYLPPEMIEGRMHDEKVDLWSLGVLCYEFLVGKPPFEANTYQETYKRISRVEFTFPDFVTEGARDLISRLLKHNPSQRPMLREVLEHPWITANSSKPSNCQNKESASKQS
Description: Inhibition of aurora A at 0.1 uM. The gist of the method: as §3

For assay [7], the target named is Serine/threonine-protein kinase MARK1 (Homo sapiens) (UniProt Q9P0L2). Description: Inhibition of MARK1 at 0.1 uM. The procedure, abridged:
as §3

Assay [8] has as its target Serine/threonine-protein kinase Chk2 (Homo sapiens) (UniProt O96017). The assay is described as follows: Inhibition of Chk2 at 0.1 uM. The gist of the method: as §3
Assay [9] can be described thus: Inhibition of CAMK2 at 0.1 uM. The gist of the method:
as §3

Assay [10] has as its target T4, 5'-AMP-activated protein kinase subunit beta-1 (Homo sapiens) (UniProt Q9Y478).
T4 sequence (whole entry): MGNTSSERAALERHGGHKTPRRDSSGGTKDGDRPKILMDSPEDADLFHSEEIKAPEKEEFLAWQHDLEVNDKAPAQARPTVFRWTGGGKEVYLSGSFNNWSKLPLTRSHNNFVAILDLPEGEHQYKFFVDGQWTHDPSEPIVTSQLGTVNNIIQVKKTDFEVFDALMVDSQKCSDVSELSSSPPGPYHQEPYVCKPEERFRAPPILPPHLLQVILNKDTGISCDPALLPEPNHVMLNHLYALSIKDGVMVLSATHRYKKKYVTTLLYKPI
The assay is described as follows: Inhibition of AMPK at 0.1 uM. The gist of the method:
as §3

The target of assay [11] is T5, Serine/threonine-protein kinase D2 (Homo sapiens) (UniProt Q9BZL6).
T5 sequence (whole entry): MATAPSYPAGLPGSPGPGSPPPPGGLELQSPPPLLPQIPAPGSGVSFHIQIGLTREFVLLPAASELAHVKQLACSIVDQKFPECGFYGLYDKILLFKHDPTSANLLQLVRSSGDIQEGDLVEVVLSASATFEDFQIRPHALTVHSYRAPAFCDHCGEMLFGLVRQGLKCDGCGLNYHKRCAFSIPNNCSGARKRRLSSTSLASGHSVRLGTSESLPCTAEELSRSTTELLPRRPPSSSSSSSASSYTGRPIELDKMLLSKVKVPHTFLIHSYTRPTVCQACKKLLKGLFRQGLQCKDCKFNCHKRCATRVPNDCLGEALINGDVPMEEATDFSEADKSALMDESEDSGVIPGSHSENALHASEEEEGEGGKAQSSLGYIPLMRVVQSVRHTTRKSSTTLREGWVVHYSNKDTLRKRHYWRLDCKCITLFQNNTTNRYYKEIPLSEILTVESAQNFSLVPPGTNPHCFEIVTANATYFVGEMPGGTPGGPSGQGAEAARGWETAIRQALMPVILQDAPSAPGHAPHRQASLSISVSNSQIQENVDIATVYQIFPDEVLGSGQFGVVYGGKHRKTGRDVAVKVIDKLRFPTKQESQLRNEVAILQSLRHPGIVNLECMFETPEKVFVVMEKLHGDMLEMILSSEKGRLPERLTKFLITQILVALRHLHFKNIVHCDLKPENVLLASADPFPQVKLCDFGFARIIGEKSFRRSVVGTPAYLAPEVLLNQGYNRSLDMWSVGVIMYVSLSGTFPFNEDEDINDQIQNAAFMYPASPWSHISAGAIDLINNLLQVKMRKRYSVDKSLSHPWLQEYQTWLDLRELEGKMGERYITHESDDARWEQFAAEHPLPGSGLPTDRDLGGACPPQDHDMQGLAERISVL
The assay is described as follows: Inhibition of PKD2 at 0.1 uM. The gist of the method:
as §3

Assay [12] addresses T6, Calcium/calmodulin-dependent protein kinase type IV (Homo sapiens) (UniProt Q16566).
T6 sequence (whole entry): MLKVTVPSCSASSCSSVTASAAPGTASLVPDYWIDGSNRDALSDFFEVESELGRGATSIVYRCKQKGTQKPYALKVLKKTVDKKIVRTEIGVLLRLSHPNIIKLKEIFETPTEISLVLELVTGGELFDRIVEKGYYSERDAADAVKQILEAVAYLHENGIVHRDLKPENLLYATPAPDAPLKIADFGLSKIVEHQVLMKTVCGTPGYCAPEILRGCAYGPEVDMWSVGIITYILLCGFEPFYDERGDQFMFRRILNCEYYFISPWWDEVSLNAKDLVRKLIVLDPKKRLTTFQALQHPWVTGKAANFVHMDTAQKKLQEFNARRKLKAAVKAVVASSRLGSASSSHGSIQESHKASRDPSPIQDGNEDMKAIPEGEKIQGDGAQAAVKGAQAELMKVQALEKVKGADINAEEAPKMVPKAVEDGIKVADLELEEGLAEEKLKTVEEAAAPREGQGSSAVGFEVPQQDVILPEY
Description: Inhibition of CAMK4 at 0.1 uM. The gist of the method:
as §3

Assay [13] deals with HeLa. The assay is described as follows: Cytotoxicity against human HeLa cells assessed as potentiation of SN-38-induced induction of DNA damaging activity at 5 uM after 48 hrs. The assay is classed as functional. The gist of the method: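 HeLa cells kept in MEM with 10% FBS and 1% nonessential amino acids at 37 °C, 5% CO2. Seeded cells treated after 24 h with SN-38, with or without test compound, for 48 h. Live cells measured by CCK-8 (2 h, A450), viability as percent of untreated control. Three experiments in triplicate.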

Serine/threonine-protein kinase Chk2 (Homo sapiens), sequence (O96017 whole entry): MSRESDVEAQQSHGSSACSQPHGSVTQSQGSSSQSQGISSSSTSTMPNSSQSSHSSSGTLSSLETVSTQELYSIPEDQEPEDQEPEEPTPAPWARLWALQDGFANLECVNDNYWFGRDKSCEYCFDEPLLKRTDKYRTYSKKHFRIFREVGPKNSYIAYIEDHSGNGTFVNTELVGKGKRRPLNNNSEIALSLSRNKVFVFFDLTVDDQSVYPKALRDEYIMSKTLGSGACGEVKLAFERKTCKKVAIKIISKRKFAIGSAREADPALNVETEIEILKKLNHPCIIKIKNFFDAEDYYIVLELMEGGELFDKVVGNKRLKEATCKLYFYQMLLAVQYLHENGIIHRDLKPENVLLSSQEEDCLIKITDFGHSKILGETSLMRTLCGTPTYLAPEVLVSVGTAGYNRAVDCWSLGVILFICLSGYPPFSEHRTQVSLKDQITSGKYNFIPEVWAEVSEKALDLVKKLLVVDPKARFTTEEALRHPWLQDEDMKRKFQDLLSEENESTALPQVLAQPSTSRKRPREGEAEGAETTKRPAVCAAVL
Serine/threonine-protein kinase pim-2 (Homo sapiens), sequence (Q9P1W9 whole entry, looked up): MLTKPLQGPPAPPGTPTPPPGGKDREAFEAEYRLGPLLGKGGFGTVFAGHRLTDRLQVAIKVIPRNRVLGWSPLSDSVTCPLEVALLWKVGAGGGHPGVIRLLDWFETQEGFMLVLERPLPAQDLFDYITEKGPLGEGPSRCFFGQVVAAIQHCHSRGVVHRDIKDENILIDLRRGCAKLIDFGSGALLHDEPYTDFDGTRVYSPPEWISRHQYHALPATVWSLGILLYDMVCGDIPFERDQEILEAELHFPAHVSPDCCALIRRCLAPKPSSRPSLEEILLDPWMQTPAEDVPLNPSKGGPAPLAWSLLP
Serine/threonine-protein kinase MARK1 (Homo sapiens), sequence (Q9P0L2 whole entry, looked up): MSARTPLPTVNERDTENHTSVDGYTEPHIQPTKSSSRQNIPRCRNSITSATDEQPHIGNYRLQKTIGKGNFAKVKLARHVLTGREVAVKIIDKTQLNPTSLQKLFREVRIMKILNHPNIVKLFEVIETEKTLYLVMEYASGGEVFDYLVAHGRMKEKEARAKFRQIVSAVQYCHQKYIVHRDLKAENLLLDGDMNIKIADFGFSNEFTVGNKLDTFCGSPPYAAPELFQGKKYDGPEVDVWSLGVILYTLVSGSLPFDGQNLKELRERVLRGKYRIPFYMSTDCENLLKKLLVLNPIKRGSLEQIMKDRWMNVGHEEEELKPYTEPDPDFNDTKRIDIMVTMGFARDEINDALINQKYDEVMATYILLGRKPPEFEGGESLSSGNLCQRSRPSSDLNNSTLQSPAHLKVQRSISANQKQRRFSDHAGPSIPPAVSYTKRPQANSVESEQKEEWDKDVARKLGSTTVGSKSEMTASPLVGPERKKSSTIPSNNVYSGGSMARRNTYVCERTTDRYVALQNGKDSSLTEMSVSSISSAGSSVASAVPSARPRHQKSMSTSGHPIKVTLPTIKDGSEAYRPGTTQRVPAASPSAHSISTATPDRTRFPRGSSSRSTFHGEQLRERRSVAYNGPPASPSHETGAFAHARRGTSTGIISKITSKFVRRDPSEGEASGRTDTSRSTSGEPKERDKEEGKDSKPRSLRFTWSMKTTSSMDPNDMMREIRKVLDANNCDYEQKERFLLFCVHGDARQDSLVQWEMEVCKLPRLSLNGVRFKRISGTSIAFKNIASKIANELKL

Usually IC50 stands for the concentration that inhibits the measured activity by half. On to `NCCCNC(=O)c1cccc(CNC(=O)c2cc3c(c4c2[nH]c2ccc(O)cc24)C(=O)NC3=O)c1`, for which the result in [1] and in [2] was inactive. Further, in [3], the IC50 came to 46 nM.

Broadly, the inhibition is the percentage by which the read-out fell short of the control. For `O=C1NC(=O)c2c1cc(C(=O)NCc1ccccc1)c1[nH]c3ccccc3c21`, the IC50 in assay [3] came to 9000 nM. In [4], the inhibition turned out to be 71%.

With `NC(=O)c1cccc(CNC(=O)c2cc3c(c4c2[nH]c2ccccc24)C(=O)NC3=O)c1`, the inhibition result in assay [5], in assay [6], in assay [7], in [8], in [9] and in assay [10] was “Active” throughout. Further, the inhibition entry in [11] and in assay [12] was “Active” in each case. For the same molecule, the result in assay [1] and in assay [2] was inactive. For the same molecule, in assay [3], the IC50 amounted to 448 nM. Besides, the inhibition in [4] turned out to be 83%.

As to `N#Cc1ccc(CNC(=O)c2cc3c(c4c2[nH]c2ccccc24)C(=O)NC3=O)cc1`, the inhibition in assay [4] came out at 46%.

On to `N=C(N)NCCCNC(=O)c1cccc(CNC(=O)c2cc3c(c4c2[nH]c2ccccc24)C(=O)NC3=O)c1`, for which the result in [1] and in assay [2] was inactive. Besides, the half-maximal inhibitory concentration (IC50) in [3] worked out at 235 nM.

In the case of `N#Cc1cccc(CNC(=O)c2cc3c(c4c2[nH]c2ccccc24)C(=O)NC3=O)c1`, in assay [4], the inhibition was determined as 48%.

As to `N=C(N)NCCNC(=O)c1cccc(CNC(=O)c2cc3c(c4c2[nH]c2ccc(O)cc24)C(=O)NC3=O)c1`, the result in assay [1] and in assay [2] was inactive. Further, in [3], the half-inhibitory concentration (IC50) was 2.8 nM.

In the case of `NC(=O)c1ccc(CNC(=O)c2cc3c(c4c2[nH]c2ccccc24)C(=O)NC3=O)cc1`, the inhibition in assay [4] worked out at 27%.

Turning to `NCCNC(=O)c1cccc(CNC(=O)c2cc3c(c4c2[nH]c2ccccc24)C(=O)NC3=O)c1`, the result in assay [1] and in assay [2] was inactive. In addition, the IC50 in assay [3] stood at 336 nM.

Regarding `CN[C@@H]1C[C@H]2O[C@@](C)([C@@H]1OC)n1c3ccccc3c3c4c(c5c6ccccc6n2c5c31)C(=O)N[C@H]4O`, the outcome in [1] and in assay [2] was inactive.

Take `NCCCNC(=O)c1cccc(CNC(=O)c2cc3c(c4c2[nH]c2ccccc24)C(=O)NC3=O)c1`: the outcome in assay [1] and in assay [2] was inactive. Also, the IC50 in assay [3] amounted to 251 nM.

On to `Cl.NCCNC(=O)c1cccc(CNC(=O)c2cc3c(c4c2[nH]c2ccc(O)cc24)C(=O)NC3=O)c1`, for which the “fold change (FC)” value in assay [13] worked out at 4. The outcome in assay [1] and in assay [2] was inactive. Further, in assay [3], the IC50 is 31 nM.

In the case of `CC(C)(C)OC(=O)c1cc2c(c3c1[nH]c1ccccc13)C(=O)NC2=O`, the inhibition in assay [4] turned out to be 1%.

In the case of `O=C1NC(=O)c2c1cc(C(=O)O)c1[nH]c3ccccc3c21`, the inhibition in assay [4] is 46%.

For `N=C(N)NCCCNC(=O)c1cccc(CNC(=O)c2cc3c(c4c2[nH]c2ccc(O)cc24)C(=O)NC3=O)c1`, the outcome in assay [1] and in [2] was inactive. In addition, the IC50 in assay [3] was found to be 22 nM.

For `N=C(N)NCCNC(=O)c1cccc(CNC(=O)c2cc3c(c4c2[nH]c2ccccc24)C(=O)NC3=O)c1`, the outcome in assay [1] and in assay [2] was inactive. Moreover, the IC50 in assay [3] came out at 123 nM.
